# Source: ChEMBL document CHEMBL5579848, “Isothiocyanate-Corticosteroid Conjugates against asthma: Unity makes strength” (Eur J Med Chem, 2024)
# Active and inactive are the calls of the source. The rule behind the calls is not given here.
# Columns and labels:
# [1] = Half life in simulated gastric fluid at pH 1.2 in absence of pepsin at 100 uM incubated at 37 degreeC up to 24 hrs by UPHLC analysis; type: ADME; conditions: simulated gastric fluid without pepsin
# Method in brief: (§1)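 A 10 mM DMSO stock was diluted to 100 μM in PBS (pH 7.4, 50 mM) or pepsin-free SGF (pH 1.2) and held at 37 ± 0.5 °C for 24 h. Timed aliquots were quantified by reverse-phase UHPLC-DAD against calibration curves (1.56–100 ppm), tracking the parent compound plus aminoacetate and corticosteroid metabolites. Pseudo-first-order t1/2 was calculated; n = 3.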
# [2] = biological target: T1, Albumin (Bos taurus, UniProt P02769); experiment: Half life in 3% bovine serum albumin at 200 uM incubated up to 4 hrs by UHPLC analysis; type: ADME; conditions: cattle, 3% bovine serum albumin solution
# Method in brief: (§2)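 A 10 mM DMSO stock was diluted to 200 μM in 3 % BSA in PBS and incubated at 37 ± 0.5 °C for up to 4 h. Timed samples were deproteinized with an equal volume of acetonitrile/0.1 % TFA, centrifuged, filtered and quantified by UHPLC. Results are given as pseudo-first-order t1/2 or % parent remaining at 10 min; n ≥ 3.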
# [3] = test system: RBL-2H3; experiment: Cytotoxicity against rat RBL-2H3 cells assessed as reduction cell viability at 100 uM after 24 hrs by WST assay; type: toxicity, cell-based; conditions: rbl-2h3, 24 h
# Method in brief: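 RBL-2H3 cells were grown in MEM with 10 % FBS, 10^4 cells/well, and attached for 24 h. They were then exposed 24 h to 100 μM compound (final) or 0.1 % DMSO. WST-1 (1:10) was added for 60 min at 37 °C and absorbance read at 450 nm. Viability is expressed as % of vehicle; mean ± SEM.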
# [4] = Solubility of compound in PBS at pH 7.4 at 5 mg incubated at 25 degreeC for 6 hrs by UHPLC analysis; type: physicochemical
# Method in brief: (§3)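 Solid compound (5 mg) was shaken in 1 mL water, PBS (pH 7.4, 50 mM) or pepsin-free SGF (pH 1.2) for 6 h at 25 °C. Suspensions were filtered (0.45 μm) and the filtrate quantified by UHPLC, reported in mg/L; triplicate, mean values.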
# [5] = Solubility of compound in simulated gastric fluid at pH 1.2 in absence of pepsin at 5 mg incubated at 25 degreeC for 6 hrs by UHPLC analysis; type: ADME; conditions: simulated gastric fluid without pepsin; method in brief: as §3
# [6] = Induction of H2S release in PBS at pH 7.4 at 100 uM pretreated with L-Cys for 10 mins followed by compound addition and measured after 30 mins by free radical analyzer; type: physicochemical; conditions: buffer, pH 7.4, 0.5 h
# Method in brief: (§4)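 An H2S-selective mini-electrode was equilibrated in PBS pH 7.4, and compound was added to 100 μM final (1 % DMSO). Amperometric current was recorded for 30 min, with or without L-cysteine 4 mM added 10 min before. Current was converted to H2S using NaHS calibration (1–10 µM, pH 4.0); mean ± SEM.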
# [7] = Induction of H2S release in PBS at pH 7.4 at 100 uM measured after 30 mins by free radical analyzer; type: physicochemical; conditions: buffer, pH 7.4, 0.5 h; method in brief: as §4
# [8] = Solubility of compound in water at 5 mg incubated at 25 degreeC for 6 hrs by UHPLC analysis; type: physicochemical; method in brief: as §3
# [9] = Half life in PBS at pH 7.4 at 100 uM incubated at 37 degreeC up to 24 hrs by UPHLC analysis; type: ADME; method in brief: as §1
# [10] = test system: RBL-2H3; experiment: Inhibition of mast cell degranulation in DNP-HSA antigen sensitized rat RBL-2H3 cells assessed as reduction in beta-hexoaminosidase release at 100 uM preincubated for 5 mins followed by DNP addition and measured after 1 hr by multiplate reader; type: functional, cell-based; conditions: time 65.0 min
# Method in brief: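 RBL-2H3 cells (72×10^3/well) were sensitized overnight with anti-DNP IgE 0.50 µg/ml, then moved to phenol-free DMEM with 1 mg/ml BSA. Cells were preincubated 5 min at 37 °C with 0.1 % DMSO, cromolyn 1 mM or compound 100 μM, then challenged with DNP-HSA 10 ng/ml. After 1 h, supernatant was incubated 1 h with 1.4 mM p-nitrophenyl-N-acetyl-β-D-glucosaminide (citrate pH 4.2), stopped with Trizma pH 9.4, and read at 405 nm.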
# [11] = biological target: T1, Albumin; experiment: Stability in 3% bovine serum albumin assessed as parent compound remaining at 200 uM incubated at 37 degreeC for 10 mins by UHPLC analysis; type: ADME; conditions: cattle, 3% bovine serum albumin solution, read-out: Stability; method in brief: as §2
# [12] = test system: Mus musculus; experiment: Anti-asthmatic activity in OVA-induced ip dosed female BALB/c mouse model assessed as reduction in pulmonary IL-13 level administered for 30 min before every ovalbumin challenge on day 0 and 7 and measured after 21 days by ELISA; type: functional, organism-based; conditions: dose 1-2 mg/kg, time 21.0 day
# Method in brief: (§5)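 Female BALB/c mice (20 g, 8 weeks) sensitized s.c. with 100 μg ovalbumin adsorbed to 13.3 mg aluminum hydroxide gel (0.4 ml) on days 0 and 7; saline controls. Test agent (1–2 mg/kg, or equimolar 3,51 × 10^-6 mol) or vehicle given ip 30 min before each OVA dose. Killed day 21 by enflurane overdose; lungs, bronchi, blood collected.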
# [13] = test system: Mus musculus; experiment: Anti-asthmatic activity in OVA-induced female BALB/c mouse model assessed as restoration of structure of bronchial epithelium at 3.512 x 10^-6M, ip for 30 min before every ovalbumin challenge on day 0 and 7 and measured after 21 days by H and E staining based microscopic analysis; type: functional, organism-based; conditions: dose 3.512 10^-6M, time 21.0 day; method in brief: as §5
# [14] = test system: Mus musculus; experiment: Anti-asthmatic activity in OVA-induced female BALB/c mouse model assessed as reduction in thickening of airway smooth muscle layer at 1 mg/kg, ip for 30 min before every ovalbumin challenge on day 0 and 7 and measured after 21 days by H and E staining based microscopic analysis; type: functional, organism-based; conditions: time 21.0 day; method in brief: as §5
# [15] = test system: Mus musculus; experiment: Anti-asthmatic activity in OVA-induced female BALB/c mouse model assessed as reduction in IgE level in plasma at 2 mg/kg, ip for 30 min before every ovalbumin challenge on day 0 and 7 and measured after 21 days by ELISA; type: functional, organism-based; conditions: time 21.0 day; method in brief: as §5
# [16] = test system: Mus musculus; experiment: Anti-asthmatic activity in OVA-induced female BALB/c mouse model assessed as reduction in detachment of the lamina propria at 1 mg/kg, ip for 30 min before every ovalbumin challenge on day 0 and 7 and measured after 21 days by H and E staining based microscopic analysis; type: functional, organism-based; conditions: time 21.0 day; method in brief: as §5
# [17] = test system: Mus musculus; experiment: Anti-asthmatic activity in OVA-induced female BALB/c mouse model assessed as reduction in thickening of airway smooth muscle layer at 2 mg/kg, ip for 30 min before every ovalbumin challenge on day 0 and 7 and measured after 21 days by H and E staining based microscopic analysis; type: functional, organism-based; conditions: time 21.0 day; method in brief: as §5
# [18] = test system: Mus musculus; experiment: Anti-asthmatic activity in OVA-induced female BALB/c mouse model assessed as reduction in cell infiltration at 2 mg/kg, ip for 30 min before every ovalbumin challenge on day 0 and 7 and measured after 21 days by H and E staining based microscopic analysis; type: functional, organism-based; conditions: time 21.0 day; method in brief: as §5
# [19] = test system: Mus musculus; experiment: Anti-asthmatic activity in OVA-induced female BALB/c mouse model assessed as restoration of structure of alveolar septa at 3.512 x 10^-6M, ip for 30 min before every ovalbumin challenge on day 0 and 7 and measured after 21 days by H and E staining based microscopic analysis; type: functional, organism-based; conditions: dose 3.512 10^-6M, time 21.0 day; method in brief: as §5
# [20] = test system: Mus musculus; experiment: Anti-asthmatic activity in OVA-induced female BALB/c mouse model assessed as reduction in alpha-SMA positive muscle layers at 3.512 x 10^-6M, ip for 30 min before every ovalbumin challenge on day 0 and 7 and measured after 21 days by immunohistochemical staining based microscopic analysis; type: functional, organism-based; conditions: dose 3.512 10^-6M, time 21.0 day; method in brief: as §5
# [21] = test system: Mus musculus; experiment: Anti-asthmatic activity in OVA-induced female BALB/c mouse model assessed as reduction in cell infiltration at 1 mg/kg, ip for 30 min before every ovalbumin challenge on day 0 and 7 and measured after 21 days by H and E staining based microscopic analysis; type: functional, organism-based; conditions: time 21.0 day; method in brief: as §5
# [22] = test system: Mus musculus; experiment: Anti-asthmatic activity in OVA-induced female BALB/c mouse model assessed as reduction in alpha-SMA positive muscle layers at 1 to 2 mg/kg, ip for 30 min before every ovalbumin challenge on day 0 and 7 and measured after 21 days by immunohistochemical staining based microscopic analysis; type: functional, organism-based; conditions: dose 1-2 mg/kg, time 21.0 day; method in brief: as §5
# [23] = test system: Mus musculus; experiment: Anti-asthmatic activity in OVA-induced female BALB/c mouse model assessed as reduction in detachment of the lamina propria at 2 mg/kg, ip for 30 min before every ovalbumin challenge on day 0 and 7 and measured after 21 days by H and E staining based microscopic analysis; type: functional, organism-based; conditions: time 21.0 day; method in brief: as §5
# [24] = test system: Mus musculus; experiment: Anti-asthmatic activity in OVA-induced female BALB/c mouse model assessed as restoration of structure of airway smooth muscle at 3.512 x 10^-6M, ip for 30 min before every ovalbumin challenge on day 0 and 7 and measured after 21 days by H and E staining based microscopic analysis; type: functional, organism-based; conditions: dose 3.512 10^-6M, time 21.0 day; method in brief: as §5
# [25] = test system: Mus musculus; experiment: Anti-asthmatic activity in OVA-induced ip dosed female BALB/c mouse model assessed as inhibition of bronchial hyperreactivity administered 30 min prior to every ovalbumin challenge on day 0 and 7 and measured after 21 days by isometric force transducer analysis; type: functional, organism-based; conditions: dose 1-2 mg/kg, time 21.0 day; method in brief: as §5
# T1 sequence (P02769 whole entry): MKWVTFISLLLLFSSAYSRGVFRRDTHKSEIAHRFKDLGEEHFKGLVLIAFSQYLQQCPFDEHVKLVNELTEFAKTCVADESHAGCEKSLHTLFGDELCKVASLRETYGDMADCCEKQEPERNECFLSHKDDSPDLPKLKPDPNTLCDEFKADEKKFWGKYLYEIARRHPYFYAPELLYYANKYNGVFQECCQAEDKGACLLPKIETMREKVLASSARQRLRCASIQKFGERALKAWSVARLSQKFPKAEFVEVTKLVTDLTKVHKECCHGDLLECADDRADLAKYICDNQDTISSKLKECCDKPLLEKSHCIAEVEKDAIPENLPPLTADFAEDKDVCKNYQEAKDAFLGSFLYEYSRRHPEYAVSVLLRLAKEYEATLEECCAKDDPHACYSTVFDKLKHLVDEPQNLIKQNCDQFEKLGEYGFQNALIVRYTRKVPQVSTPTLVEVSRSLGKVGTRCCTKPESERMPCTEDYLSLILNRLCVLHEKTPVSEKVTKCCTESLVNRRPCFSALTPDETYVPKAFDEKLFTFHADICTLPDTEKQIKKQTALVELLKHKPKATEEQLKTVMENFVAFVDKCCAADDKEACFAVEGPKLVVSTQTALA
Structure (SMILES),half-life at 100 µM [1],Activity [3],solubility at 6 h [4],solubility at 6 h [5],Activity [6],Activity [7],solubility at 6 h [8],half-life at 100 µM [9],inhibition [10],"remaining at 10 min, 200 µM [11]",other results
CCCCC(=O)O[C@]1(C(=O)COC(=O)CN=C=S)[C@@H](C)C[C@H]2[C@@H]3CCC4=CC(=O)C=C[C@]4(C)[C@@]3(F)[C@@H](O)C[C@@]21C,> 1440 min,Toxic,0.12 µg/mL,0.16 µg/mL,Active,Active,< 0.1 µg/mL,> 1440 min,,,half-life at 200 µM [2]: 60 min
[Na+].[SH-] [SODIUM HYDROSULFIDE],,,,,<= 20 uM,<= 20 uM,,,,,
C[C@@H]1C[C@H]2[C@@H]3CCC4=CC(=O)C=C[C@]4(C)[C@@]3(F)[C@@H](O)C[C@]2(C)[C@@]1(O)C(=O)COC(=O)CN=C=S,600 min,Non-Toxic,< 0.1 µg/mL,< 0.1 µg/mL,~ 2 uM,~ 2 uM,0.14 µg/mL,42 min,Active,6%,
C[C@@H]1C[C@H]2[C@@H]3CCC4=CC(=O)C=C[C@]4(C)[C@@]3(F)[C@@H](O)C[C@]2(C)[C@@]1(O)C(=O)COC(=O)CN,,,,,,,,,Active,,
C[C@]12C=CC(=O)C=C1CC[C@@H]1[C@@H]2C(=O)C[C@@]2(C)[C@H]1CC[C@]2(O)C(=O)COC(=O)CN,,,,,,,,,Active,,
C[C@]12C=CC(=O)C=C1CC[C@@H]1[C@@H]2C(=O)C[C@@]2(C)[C@H]1CC[C@]2(O)C(=O)COC(=O)CN=C=S,1080 min,Non-Toxic,15.9 µg/mL,16.1 µg/mL,~ 2 uM,~ 2 uM,5.26 µg/mL,12 min,Active,19%,
C[C@]12C=CC(=O)C=C1CC[C@@H]1[C@@H]2[C@@H](O)C[C@@]2(C)[C@H]1C[C@H]1O[C@@H](C3CCCCC3)O[C@]12C(=O)COC(=O)CN=C=S,> 1440 min,Non-Toxic,0.25 µg/mL,< 0.1 µg/mL,~ 2 uM,~ 2 uM,0.55 µg/mL,> 1440 min,Active,,Activity [12]: Dose-Dependent Effect; Activity [13]: Active; Activity [14]: inactive; half-life at 200 µM [2]: 84 min; Activity [15]: Active; Activity [16]: inactive; Activity [17]: Active; Activity [18]: Active; Activity [19]: Active; Activity [20]: Active; Activity [21]: inactive; Activity [22]: Active; Activity [23]: Active; Activity [24]: Active; inhibition [25]: Dose-Dependent Effect
CCCC1O[C@@H]2C[C@H]3[C@@H]4CCC5=CC(=O)C=C[C@]5(C)[C@H]4[C@@H](O)C[C@]3(C)[C@]2(C(=O)COC(=O)CN=C=S)O1 (some centres not stated),> 1440 min,Non-Toxic,< 0.1 µg/mL,< 0.1 µg/mL,~ 2 uM,~ 2 uM,< 0.1 µg/mL,> 1440 min,Active,23%,
